Reference: ChEMBL document CHEMBL3259731, “Design, synthesis, and biological evaluation of novel FAK scaffold inhibitors targeting the FAK-VEGFR3 protein-protein interaction” (Eur J Med Chem, 2014)
Calls of active or inactive are those of the source. The rule behind the calls is not given here.

Experiments:
C8161 = test: Cytotoxicity against human C8161 cells assessed as growth inhibition at 50 uM after 72 hrs by MTS assay; type: functional, cell-based
Method in brief: (§1)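 MTS assay. Cells kept in DMEM with 10% FBS, plated at 5000 cells/well and left to attach overnight, then exposed to compound (screening at 50 µM) for 72 h at 37 °C. MTS reagent added for about 1 h, then absorbance read at 570 nm. Viability normalized to DMSO/untreated controls. Three independent experiments, 3–5 replicate wells per concentration.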

MDA-MB-231 = test: Cytotoxicity against human MDA-MB-231 cells assessed as growth inhibition at 50 uM after 72 hrs by MTS assay; type: functional, cell-based; method in brief: as §1
PANC-1 = test: Cytotoxicity against human PANC1 cells transfected with retroviral expression vector pMSCV-LucSh assessed as growth inhibition at 50 uM after 72 hrs by MTS assay; type: functional, cell-based
Method in brief: (§2)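 Cells seeded at 5000/well, attached overnight, then given 50 µM of each analog for 72 h at 37 °C. MTS reagent added for about 1 h, absorbance read at 570 nm. Viability normalized to DMSO/untreated controls. Three independent experiments, each with 3–5 replicate wells per concentration. Cells kept in DMEM with 10% FBS.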

MIA PaCa-2 = test: Cytotoxicity against human MIAPaCa2 cells transfected with retroviral expression vector pMSCV-LucSh assessed as growth inhibition at 50 uM after 72 hrs by MTS assay; type: functional, cell-based; method in brief: as §2
A-375 = test: Cytotoxicity against human A375 cells assessed as growth inhibition at 50 uM after 72 hrs by MTS assay; type: functional, cell-based; method in brief: as §1
U-87MG ATCC = test: Cytotoxicity against human U87 cells assessed as growth inhibition at 50 uM after 72 hrs by MTS assay; type: functional, cell-based; method in brief: as §1
Focal adhesion kinase 1 = Focal adhesion kinase 1 (Homo sapiens, UniProt Q05397); test: Binding affinity to biotinylated human FAK FAT domain by biolayer interoferometry
Method in brief: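 Bio-layer interferometry on super streptavidin biosensor tips, pre-wetted in buffer for a baseline before FAT protein immobilization. Association and dissociation measured over 210 s at two small-molecule concentrations. Kon, Koff and Kd derived from the kinetic fits.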

Focal adhesion kinase 1, sequence (Q05397 2-1052 limits assumed): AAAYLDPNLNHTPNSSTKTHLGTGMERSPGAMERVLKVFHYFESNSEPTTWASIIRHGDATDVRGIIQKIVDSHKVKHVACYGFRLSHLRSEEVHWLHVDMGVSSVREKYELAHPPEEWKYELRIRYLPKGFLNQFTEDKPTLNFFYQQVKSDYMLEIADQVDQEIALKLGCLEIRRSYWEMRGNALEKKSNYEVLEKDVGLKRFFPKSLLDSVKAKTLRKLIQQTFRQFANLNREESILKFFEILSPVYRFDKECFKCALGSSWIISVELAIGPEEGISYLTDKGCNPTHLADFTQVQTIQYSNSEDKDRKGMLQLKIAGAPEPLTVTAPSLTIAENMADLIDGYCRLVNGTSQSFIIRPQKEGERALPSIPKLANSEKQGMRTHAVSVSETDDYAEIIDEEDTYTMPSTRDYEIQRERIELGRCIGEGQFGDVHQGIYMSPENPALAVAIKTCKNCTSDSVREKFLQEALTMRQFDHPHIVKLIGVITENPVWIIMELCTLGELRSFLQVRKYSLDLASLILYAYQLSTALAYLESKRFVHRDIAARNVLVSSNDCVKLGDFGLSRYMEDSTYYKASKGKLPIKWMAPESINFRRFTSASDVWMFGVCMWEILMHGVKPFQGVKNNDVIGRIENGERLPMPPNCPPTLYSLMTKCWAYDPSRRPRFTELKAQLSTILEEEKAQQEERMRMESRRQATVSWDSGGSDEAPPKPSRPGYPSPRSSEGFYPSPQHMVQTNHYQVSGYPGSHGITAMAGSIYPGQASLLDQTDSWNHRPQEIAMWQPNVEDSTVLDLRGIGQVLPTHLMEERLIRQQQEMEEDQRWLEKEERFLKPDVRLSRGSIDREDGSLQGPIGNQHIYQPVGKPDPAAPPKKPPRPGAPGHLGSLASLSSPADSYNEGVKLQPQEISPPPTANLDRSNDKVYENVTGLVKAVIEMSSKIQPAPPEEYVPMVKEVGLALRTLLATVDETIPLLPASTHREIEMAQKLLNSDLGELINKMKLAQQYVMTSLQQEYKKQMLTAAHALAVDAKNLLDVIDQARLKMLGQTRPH

Row | Structure (SMILES) | growth inhibition (GI) (C8161) | growth inhibition (GI) (MDA-MB-231) | growth inhibition (GI) (PANC-1) | growth inhibition (GI) (MIA PaCa-2) | growth inhibition (GI) (A-375) | growth inhibition (GI) (U-87MG ATCC) | Activity (Focal adhesion kinase 1)
1 | CCCCCCCCCCN(CCN(C)C)c1ccccn1 | Active | Active | Active | Active | Active | Active | –
2 | CCCN(CCN(C)C)c1ccccn1 | inactive | inactive | inactive | inactive | inactive | inactive | –
3 | CN(C)CCNc1ccccn1 | inactive | inactive | inactive | inactive | inactive | inactive | inactive
4 | CCCCCCCCN(CCN(C)C)c1ccccn1 | Active | Active | Active | Active | Active | Active | –
